Assay [1] has as its system Rotavirus. Briefly: Antiviral activity against Rotavirus RF in human Caco-2 cells assessed as neutralization of virus in solution before its attachment after 72 hrs. The format is functional, organism-based. The settings on record: Caco-2, 72 h. Put shortly:
(§1)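 Threefold dilutions from 0.5 mg/mL were co-incubated with rotavirus RF in trypsin-supplemented DMEM for 12 h at 37 °C, 5% CO2, before infecting monolayers. Results are mean % of virus-only control (n = 6) for each dilution. IC50 taken from the concentration–effect curve.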

Assay [2] can be described thus: Selectivity index, ratio of CC50 for rhesus monkey MA104 cells to IC50 for Rotavirus RF after attachment to MA104 cells.
Assay [3] has as its system Rotavirus. Briefly: Antiviral activity against Rotavirus RF infected in rhesus monkey MA104 cells assessed as neutralization of virus in solution before its attachment after 72 hrs. The format is functional, organism-based. Particulars: MA104, 72 h. Put shortly:
as §1

The nature of assay [4]: Tumor selectivity index, ratio of CC50 for human H4 cells to CC50 for human Caco-2 cells. The format is functional. Put shortly: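 Ratio of 72 h crystal-violet CC50 in H4 cells to CC50 in Caco-2 cells.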
The test system of assay [5] is Caco-2. Briefly: Cytotoxicity against human Caco-2 cells after 72 hrs. The format is functional. The settings on record: Caco-2, 72 h. Put shortly: (§2)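 H4 or Caco-2 cells (6 × 10⁶ per plate) treated with 3-fold serial dilutions from 0.5 mg/mL and held 72 h at 37 °C in a humidified incubator. Results are mean % of treated (n = 2) versus control (n = 24) absorbance.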

Assay [6] has as its system Caco-2. Briefly: Growth inhibition of human Caco-2 cells after 10 days. Particulars: Caco-2, 240 h. The format is functional, cell-based. Put shortly: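 Caco-2 monolayers in DMEM/10% fetal bovine serum received 3-fold dilutions from 0.5 mg/mL, six wells per compound, for 10 days at 37 °C, humidified. Colonies counted in each well. Results are mean % colony number of treated (n = 2) versus control (n = 24) wells.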

Assay [7] in a line: Selectivity index, ratio of CC50 for rhesus monkey MA104 cells to IC50 for Rotavirus RF. The format is functional.
Assay [8] has as its system Rotavirus. Briefly: Antiviral activity against Rotavirus RF in rhesus monkey MA104 cells assessed as inhibition of infectivity following virus attachment after 72 hrs. The format is functional, organism-based. The settings on record: MA104, 72 h. Put shortly: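 Monolayers infected with rotavirus RF for 1 h at 37 °C in 5% CO2, then washed with unsupplemented DMEM and immediately given 3-fold serial dilutions from 0.5 mg/mL. Results are mean % of virus-only control absorbance (n = 6).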

A short description of assay [9]: Selectivity index, ratio of CC50 for human Caco-2 cells to IC50 for Rotavirus RF. The format is functional.
In assay [10] the test system is H4. Briefly: Cytotoxicity against human H4 cells after 72 hrs. The format is functional. The settings on record: H4, 72 h. Put shortly:
as §2

Assay [11] in a line: Tumor selectivity index, ratio of CC50 for human H4 cells to CC50 for rhesus monkey MA104 cells. The format is functional.
The nature of assay [12]: Cytotoxicity against rhesus monkey MA104 cells after 72 hrs. Particulars: Macaca mulatta, MA104, 72 h. The format is functional.

The record followed here is ChEMBL document CHEMBL1149614, “Exomethylene pyranonucleosides: efficient synthesis and biological evaluation of 1-(2,3,4-trideoxy-2-methylene-beta-d-glycero-hex-3-enopyranosyl)thymine” (Bioorg Med Chem, 2007).

As usually defined, the IC50 is the concentration that inhibits the measured activity by half. The term CC50 denotes the concentration giving 50% cytotoxicity.

Regarding `C=C1[C@@H](O)[C@@H](O)[C@@H](CO)O[C@H]1n1cc(C)c(=O)[nH]c1=O`, the IC50 was determined as 2.46 µM in [1], 2.46 µM in assay [3], 21.1 µM in assay [6] and 7.03 µM in [8]. For the same compound, the “Ratio CC50/IC50” value was found to be 30.03 in [2], 85.8 in assay [7] and 28.61 in assay [9]. Moreover, the Ratio in [4] was determined as 24.9; in assay [11], 8.3. Moreover, the CC50 in [5] was found to be 70.4 µM; in assay [10] it was 1760 µM; in [12], 211 µM.
Regarding `Cc1cn([C@@H]2O[C@H](CO)[C@H](O)[C@H](O)C2=O)c(=O)[nH]c1=O`, the IC50 was 2.44 µM in assay [1], 2.44 µM in assay [3], 0.7 µM in assay [6] and 6.98 µM in [8]. Besides, the “Ratio CC50/IC50” value in [2] stood at 30.03; in assay [7] it was 85.9; in assay [9], 28.65. In addition, the Ratio in assay [4] was found to be 25; in [11], 8.3. For the same compound, the CC50 in assay [5] came out at 69.9 µM; in [10] it was 1750 µM; in [12] it was 210 µM.
As to `C=C1C=C[C@@H](CO)O[C@H]1n1cc(C)c(=O)[nH]c1=O`, the “Ratio CC50/IC50” value in assay [2] was 5.99. The Ratio in [4] is reported as 0.0014; in assay [11] it was 0.0058. Besides, the half-maximal cytotoxic concentration (CC50) in assay [5] is 2000 µM; in assay [10] it was 2.8 µM; in assay [12], 480 µM. The 50% inhibitory concentration (IC50) in [6] and in [8] was 79.9 µM in each case.
Turning to `C=C1C=C[C@@H](COC(c2ccccc2)(c2ccccc2)c2ccccc2)O[C@H]1n1cc(C)c(=O)[nH]c1=O`, in assay [2], the “Ratio CC50/IC50” value came to 60. The values for the Ratio in [4] and in assay [11] were 0.04 and 0.16, respectively. For the same compound, the figures for the CC50 in assay [5], in assay [10] and in assay [12] were 1020 µM, 40.6 µM and 244 µM, respectively. In addition, the IC50 in [6] came to 0.4 µM; in assay [8], 4.06 µM.
`O=c1[nH]cc(F)c(=O)[nH]1` [FLUOROURACIL]: the Ratio in [4] is 10; in assay [11] it was 16.67. Also, the CC50 came to 3840 µM in assay [10] and 231 µM in [12].
With `Cc1cn([C@H]2C[C@H](N=[N+]=[N-])[C@@H](CO)O2)c(=O)[nH]c1=O` [ZIDOVUDINE], the “Ratio CC50/IC50” value is given as 10.03 in assay [2], 3.01 in [7] and 0.75 in assay [9]. Further, the IC50 in assay [3] was 74.6 µM; in assay [8], 22.4 µM.
